Test results from ChEMBL document CHEMBL4266027, “Cyanobufalins: Cardioactive Toxins from Cyanobacterial Blooms” (J Nat Prod, 2018).

What was measured:
BT-474 = assay: Cytotoxicity against human BT474 cells assessed as decrease in cell viability after 72 hrs by MTS assay; type: functional, cell-based; conditions: BT-474, 72 h
In short: (§1)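 Cell proliferation assay using the MTS reagent. Compounds were tested as a dilution series, and EC50 values were derived from the concentration–response data.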

SK-OV-3 = assay: Cytotoxicity against human SKOV3 cells assessed as decrease in cell viability after 72 hrs by MTS assay; type: functional, cell-based; conditions: SK-OV-3, 72 h; in short: as §1
PANC-1 = assay: Cytotoxicity against human PANC1 cells assessed as decrease in cell viability after 72 hrs by MTS assay; type: functional, cell-based; conditions: PANC-1, 72 h; in short: as §1
HCT-116 = assay: Cytotoxicity against human HCT116 cells assessed as decrease in cell viability after 72 hrs by MTS assay; type: functional, cell-based; conditions: HCT-116, 72 h; in short: as §1
HepG2 = assay: Cytotoxicity against human HepG2 cells assessed as decrease in cell viability after 72 hrs by MTS assay; type: functional, cell-based; conditions: HepG2, 72 h; in short: as §1
DU-145 = assay: Cytotoxicity against human DU145 cells assessed as decrease in cell viability after 72 hrs by MTS assay; type: functional, cell-based; conditions: DU-145, 72 h; in short: as §1
HT-1080 = assay: Cytotoxicity against human HT1080 cells assessed as decrease in cell viability after 72 hrs by MTS assay; type: functional, cell-based; conditions: HT-1080, 72 h; in short: as §1
MES-SA = assay: Cytotoxicity against human MESSA cells assessed as decrease in cell viability after 72 hrs by MTS assay; type: functional, cell-based; in short: as §1
MES-SA/Dx5 = assay: Cytotoxicity against human MES-SA/Dx5 cells assessed as decrease in cell viability after 72 hrs by MTS assay; type: functional, cell-based; conditions: MES-SA/Dx5, 72 h; in short: as §1
786-0 = assay: Cytotoxicity against human 786-O cells assessed as decrease in cell viability after 72 hrs by MTS assay; type: functional, cell-based; conditions: 786-0, 72 h; in short: as §1
Daudi = assay: Cytotoxicity against human Daudi cells assessed as decrease in cell viability after 72 hrs by MTS assay; type: functional, cell-based; in short: as §1
THP-1 = assay: Cytotoxicity against human THP1 cells assessed as decrease in cell viability after 72 hrs by MTS assay; type: functional, cell-based; conditions: THP-1, 72 h; in short: as §1
HeLa = assay: Cytotoxicity against human HeLa cells assessed as decrease in cell viability after 72 hrs by MTS assay; type: functional, cell-based; in short: as §1
MCF7 = assay: Cytotoxicity against human MCF7 cells assessed as decrease in cell viability after 72 hrs by MTS assay; type: functional, cell-based; conditions: MCF7, 72 h; in short: as §1
BXPC-3 = assay: Cytotoxicity against human BxPC3 cells assessed as decrease in cell viability after 72 hrs by MTS assay; type: functional, cell-based; conditions: BXPC-3, 72 h; in short: as §1
LoVo = assay: Cytotoxicity against human LoVo cells assessed as decrease in cell viability after 72 hrs by MTS assay; type: functional, cell-based; in short: as §1
[1] = Cytotoxicity against human LOX cells assessed as decrease in cell viability after 72 hrs by MTS assay; type: functional, cell-based; in short: as §1
U-87 MG = assay: Cytotoxicity against human U87MG cells assessed as decrease in cell viability after 72 hrs by MTS assay; type: functional, cell-based, U-87MG ATCC; in short: as §1
NCI-N87 = assay: Cytotoxicity against human NCI-N87 cells assessed as decrease in cell viability after 72 hrs by MTS assay; type: functional, cell-based; conditions: NCI-N87, 72 h; in short: as §1
A549 = assay: Cytotoxicity against human A549 cells assessed as decrease in cell viability after 72 hrs by MTS assay; type: functional, cell-based; conditions: A549, 72 h; in short: as §1
NCI-H1975 = assay: Cytotoxicity against human NCI-H1975 cells assessed as decrease in cell viability after 72 hrs by MTS assay; type: functional, cell-based; conditions: NCI-H1975, 72 h; in short: as §1
MV4-11 = assay: Cytotoxicity against human MV411 cells assessed as decrease in cell viability after 72 hrs by MTS assay; type: functional, cell-based; conditions: MV4-11, 72 h; in short: as §1
MDA-MB-468 = assay: Cytotoxicity against human MDA-MB-468 cells assessed as decrease in cell viability after 72 hrs by MTS assay; type: functional, cell-based; conditions: MDA-MB-468, 72 h; in short: as §1
HUVEC = assay: Cytotoxicity against human HUVEC cells assessed as decrease in cell viability after 72 hrs by MTS assay; type: cell-based; in short: as §1
MRC5 = assay: Cytotoxicity against human MRC5 cells assessed as decrease in cell viability after 72 hrs by MTS assay; type: cell-based; conditions: MRC5, 72 h; in short: as §1
H22 = assay: Cytotoxicity against mouse H22 cells assessed as decrease in cell viability after 72 hrs by MTS assay; type: functional, cell-based; conditions: H22, 72 h; in short: as §1
CCRF S-180 = assay: Cytotoxicity against mouse S180 cells assessed as decrease in cell viability after 72 hrs by MTS assay; type: functional, cell-based; conditions: CCRF S-180, 72 h; in short: as §1
Cardiac muscle cell [2] = assay: Toxicity in human inducible pluripotent stem cell derived cardiomyocytes assessed as change in beating amplitude at 0.32 nM after 8 mins; type: cell-based; conditions: 0.00032 µM
In short: (§2)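 Human iPSC-derived cardiomyocytes (Cor.4U) were grown to stable beating cultures and monitored by impedance in real time with 20 s recordings. Compounds were given as a dilution series from 0.32 nM to 5 μM, dosed twice 24 h apart, with monitoring over 48 h. Beating amplitude was taken from each negative peak to the following positive peak and reported as % change.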

Cardiac muscle cell [3] = assay: Toxicity in human inducible pluripotent stem cell derived cardiomyocytes assessed as change in beating amplitude at 0.32 nM after 33 mins; type: cell-based; conditions: 0.55 h, 0.00032 µM; in short: as §2
Cardiac muscle cell [4] = assay: Toxicity in human inducible pluripotent stem cell derived cardiomyocytes assessed as change in beating amplitude at 0.32 nM after 66 mins; type: cell-based; conditions: 1.1 h, 0.00032 µM; in short: as §2
Cardiac muscle cell [5] = assay: Toxicity in human inducible pluripotent stem cell derived cardiomyocytes assessed as change in beating amplitude at 0.32 nM after 4 hrs; type: cell-based; conditions: 0.00032 µM; in short: as §2
Cardiac muscle cell [6] = assay: Toxicity in human inducible pluripotent stem cell derived cardiomyocytes assessed as change in beating amplitude at 0.32 nM after 12 hrs; type: cell-based; conditions: 0.00032 µM; in short: as §2
Cardiac muscle cell [7] = assay: Toxicity in human inducible pluripotent stem cell derived cardiomyocytes assessed as change in beating amplitude at 0.32 nM after 24 hrs; type: cell-based; conditions: 0.00032 µM; in short: as §2
Cardiac muscle cell [8] = assay: Toxicity in human inducible pluripotent stem cell derived cardiomyocytes assessed as change in beating amplitude at 0.32 nM after 36 hrs; type: cell-based; conditions: 0.00032 µM; in short: as §2
Cardiac muscle cell [9] = assay: Toxicity in human inducible pluripotent stem cell derived cardiomyocytes assessed as change in beating amplitude at 0.32 nM after 48 hrs; type: cell-based; conditions: 0.00032 µM; in short: as §2
Cardiac muscle cell [10] = assay: Toxicity in human inducible pluripotent stem cell derived cardiomyocytes assessed as change in beating amplitude at 1.6 nM after 33 mins; type: cell-based; conditions: 0.55 h, 0.0016 µM; in short: as §2
Cardiac muscle cell [11] = assay: Toxicity in human inducible pluripotent stem cell derived cardiomyocytes assessed as change in beating amplitude at 1.6 nM after 66 mins; type: cell-based; conditions: 1.1 h, 0.0016 µM; in short: as §2
Cardiac muscle cell [12] = assay: Toxicity in human inducible pluripotent stem cell derived cardiomyocytes assessed as change in beating amplitude at 1.6 nM after 4 hrs; type: cell-based; conditions: 0.0016 µM; in short: as §2
Cardiac muscle cell [13] = assay: Toxicity in human inducible pluripotent stem cell derived cardiomyocytes assessed as change in beating amplitude at 1.6 nM after 12 hrs; type: cell-based; conditions: 0.0016 µM; in short: as §2
Cardiac muscle cell [14] = assay: Toxicity in human inducible pluripotent stem cell derived cardiomyocytes assessed as change in beating amplitude at 1.6 nM after 24 hrs; type: cell-based; conditions: 0.0016 µM; in short: as §2
Cardiac muscle cell [15] = assay: Toxicity in human inducible pluripotent stem cell derived cardiomyocytes assessed as change in beating amplitude at 1.6 nM after 36 hrs; type: cell-based; conditions: 0.0016 µM; in short: as §2
Cardiac muscle cell [16] = assay: Toxicity in human inducible pluripotent stem cell derived cardiomyocytes assessed as change in beating amplitude at 1.6 nM after 48 hrs; type: cell-based; conditions: 0.0016 µM; in short: as §2
Cardiac muscle cell [17] = assay: Toxicity in human inducible pluripotent stem cell derived cardiomyocytes assessed as change in beating amplitude at 8 nM after 33 mins; type: cell-based; conditions: 0.55 h, 0.008 µM; in short: as §2
Cardiac muscle cell [18] = assay: Toxicity in human inducible pluripotent stem cell derived cardiomyocytes assessed as change in beating amplitude at 8 nM after 66 mins; type: cell-based; conditions: 1.1 h, 0.008 µM
In short: (§3)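 Cor.4U hiPSC-derived cardiomyocytes grown to stable beating cultures, then monitored by impedance in RTCA Cardio plates with 20 s recordings. Compounds tested as a dilution series from 0.32 nM to 5 μM, dosed twice 24 h apart, followed over 48 h. Beating amplitude is taken from each negative peak to the next positive peak and reported as percent change.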

Cardiac muscle cell [19] = assay: Toxicity in human inducible pluripotent stem cell derived cardiomyocytes assessed as change in beating amplitude at 8 nM after 4 hrs; type: cell-based; conditions: 0.008 µM; in short: as §3
Cardiac muscle cell [20] = assay: Toxicity in human inducible pluripotent stem cell derived cardiomyocytes assessed as change in beating amplitude at 8 nM after 12 hrs; type: cell-based; conditions: 0.008 µM; in short: as §2
Cardiac muscle cell [21] = assay: Toxicity in human inducible pluripotent stem cell derived cardiomyocytes assessed as change in beating amplitude at 8 nM after 24 hrs; type: cell-based; conditions: 0.008 µM; in short: as §2
Cardiac muscle cell [22] = assay: Toxicity in human inducible pluripotent stem cell derived cardiomyocytes assessed as change in beating amplitude at 40 nM after 33 mins; type: cell-based; conditions: 0.55 h, 0.04 µM; in short: as §2
Cardiac muscle cell [23] = assay: Toxicity in human inducible pluripotent stem cell derived cardiomyocytes assessed as change in beating amplitude at 40 nM after 66 mins; type: cell-based; conditions: 1.1 h, 0.04 µM; in short: as §2
Cardiac muscle cell [24] = assay: Toxicity in human inducible pluripotent stem cell derived cardiomyocytes assessed as change in beating amplitude at 1.6 nM after 8 mins; type: cell-based; conditions: 0.0016 µM; in short: as §2
Cardiac muscle cell [25] = assay: Toxicity in human inducible pluripotent stem cell derived cardiomyocytes assessed as change in beating amplitude at 8 nM after 8 mins; type: cell-based; conditions: 0.008 µM; in short: as §3
Cardiac muscle cell [26] = assay: Toxicity in human inducible pluripotent stem cell derived cardiomyocytes assessed as change in beating amplitude at 40 nM after 8 mins; type: cell-based; conditions: 0.04 µM; in short: as §2
Cardiac muscle cell [27] = assay: Toxicity in human inducible pluripotent stem cell derived cardiomyocytes assessed as increase in beating amplitude at >= 40 nM up to 48 hrs; type: cell-based; in short: as §3
Cardiac muscle cell [28] = assay: Toxicity in human inducible pluripotent stem cell derived cardiomyocytes assessed as increase in beating amplitude at 8 nM up to 48 hrs; type: cell-based; conditions: 0.008 µM; in short: as §3

SMILES: CC1(C)[C@@H](OC(N)=O)C=C[C@]2(C=O)[C@H]3CC[C@]4(C)[C@@H](c5ccc(=O)oc5)[C@@H](Cl)C[C@]4(O)C3=CC[C@@H]12
- EC50 (BT-474): 3.7 nM
- EC50 (SK-OV-3): 6 nM
- EC50 (PANC-1): 2.1 nM
- EC50 (HCT-116): 6 nM
- EC50 (HepG2): 5.8 nM
- EC50 (DU-145): 5.2 nM
- EC50 (HT-1080): 5.4 nM
- EC50 (MES-SA): 6.8 nM
- EC50 (MES-SA/Dx5): 5.8 nM
- EC50 (786-0): 2.3 nM
- EC50 (Daudi): 3.3 nM
- EC50 (THP-1): 4.3 nM
- EC50 (HeLa): 4.7 nM
- EC50 (MCF7): 15 nM
- EC50 (BXPC-3): 5.7 nM
- EC50 (LoVo): 5.6 nM
- EC50 [1]: 3.7 nM
- EC50 (U-87 MG): 5.7 nM
- EC50 (NCI-N87): 5.8 nM
- EC50 (A549): 3.7 nM
- EC50 (NCI-H1975): 3.1 nM
- EC50 (MV4-11): 6.3 nM
- EC50 (MDA-MB-468): 7 nM
- EC50 (HUVEC): 9.7 nM
- EC50 (MRC5): 2.4 nM
- EC50 (H22): 4600 nM
- EC50 (CCRF S-180): > 20000 nM
- Activity (Cardiac muscle cell [2]): -2.7%
- Activity (Cardiac muscle cell [3]): 0.7%
- Activity (Cardiac muscle cell [4]): -1.9%
- Activity (Cardiac muscle cell [5]): 19%
- Activity (Cardiac muscle cell [6]): 23%
- Activity (Cardiac muscle cell [7]): 30%
- Activity (Cardiac muscle cell [8]): 57%
- Activity (Cardiac muscle cell [9]): 30%
- Activity (Cardiac muscle cell [10]): -2.1%
- Activity (Cardiac muscle cell [11]): 2.6%
- Activity (Cardiac muscle cell [12]): 9.7%
- Activity (Cardiac muscle cell [13]): 3.3%
- Activity (Cardiac muscle cell [14]): 2.8%
- Activity (Cardiac muscle cell [15]): 11%
- Activity (Cardiac muscle cell [16]): -20%
- Activity (Cardiac muscle cell [17]): 7.5%
- Activity (Cardiac muscle cell [18]): 14%
- Activity (Cardiac muscle cell [19]): -19%
- Activity (Cardiac muscle cell [20]): -18%
- Activity (Cardiac muscle cell [21]): -59%
- Activity (Cardiac muscle cell [22]): 13%
- Activity (Cardiac muscle cell [23]): -94%
- Activity (Cardiac muscle cell [24]): -1.9%
- Activity (Cardiac muscle cell [25]): 3.9%
- Activity (Cardiac muscle cell [26]): 2.6%
- Activity (Cardiac muscle cell [27]): Toxic
- Activity (Cardiac muscle cell [28]): Toxic
